The values that follow come from ChEMBL document CHEMBL1122737, “5-[(Aminoalkyl)amino]-substituted anthra[1,9-cd]pyrazol-6(2H)-ones as novel anticancer agents. Synthesis and biological evaluation” (1984).

The subject of experiment [1] is P388. Put plainly: Evaluated in vivo for the antitumor activity against P388 leukemia cells at a dose of 50 mg/kg (single injection) and 100 mg/kg (Total ). The class given is functional, Mus musculus. The procedure, abridged:
(§1)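 Murine P388 leukemia, drug given ip on a q04d × 02 schedule (a slightly modified NCI protocol). Dose is listed per injection and as a total. Read-out is % T/C survival. Mice alive at 30 days count as cured and are left out of % T/C. Cured/tested counts are reported.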

Experiment [2] relates to P388. Put plainly: in vivo for the antitumor activity against P388 leukemia cells at a dose of 100 mg/kg (single injection) and 200 mg/kg (Total). The class given is functional, Mus musculus. The procedure, abridged: as §1
A further experiment deals with L1210. Put plainly: Antitumor activity against L1210 lymphocytic cells in vitro. The class given is functional. To be noted: Mus musculus, read-out: ID50 (the source's name).
A short description of experiment [3]: In vivo antitumor activity at a single dose of 12.5 mg/kg & 37.5 mg/kg total against mammary adenocarcinoma 16C to assess tumor growth delay (T-C). The class given is functional, Mus musculus. The procedure, abridged:
(§2)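 Mammary adenocarcinoma 16C is implanted sc in mice on day 0. Treatment is iv on days 1, 5 and 9, with dose per injection and total. Tumors are measured in two dimensions three times weekly to give growth delay (T − C, days) and gross log kill. Cured mice are excluded from these calculations.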

Experiment [4] is described as follows: In vivo antitumor activity at a single dose of 6.5 mg/kg & 18.8 mg/kg total against mammary adenocarcinoma 16C to assess tumor growth delay (T-C). The class given is functional, Mus musculus. The procedure, abridged:
as §2

Experiment [5] can be described thus: In vivo antitumor activity at a single dose of 12.5 mg/kg & 37.5 mg/kg total against mammary adenocarcinoma 16C. The class given is functional, Mus musculus. The procedure, abridged: (§3)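 Mice were inoculated sc with mammary adenocarcinoma 16C on day 0 and given the agent (as the dihydrochloride salt) iv on days 1, 5 and 9. Tumors were measured in two dimensions three times weekly. Tumor growth delay (T − C, days) and gross log kill were derived, with cured mice excluded from these calculations.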

Experiment [6] is described as follows: In vivo antitumor activity at a single dose of 6.5 mg/kg & 18.8 mg/kg total against mammary adenocarcinoma 16C. The class given is functional, Mus musculus. The procedure, abridged:
as §3

In experiment [7] the test system is P388. Put plainly: In vivo antitumor activity against P388 leukemia cells at a dose of 12.5 mg/kg (single injection) and 25 mg/kg (Total ). The class given is functional, Mus musculus. The procedure, abridged:
as §1

Experiment [8] deals with P388. Put plainly: In vivo antitumor activity against P388 leukemia cells at a dose of 25 mg/kg as a single injection and 50 mg/kg as a total. The class given is functional, Mus musculus. The procedure, abridged: as §1
Experiment [9] can be described thus: Compound was evaluated in vivo for the antitumor activity at a dose of 1.25 mg/kg & 3.75 mg/kg against mammary adenocarcinoma 16C to assess tumor growth delay (T-C). The class given is functional, Mus musculus. The procedure, abridged:
as §2

Experiment [10] in a line: Compound was evaluated in vivo for the antitumor activity at a dose of 2.5 mg/kg & 7.5 mg/kg against mammary adenocarcinoma 16C to assess tumor growth delay (T-C). The class given is functional, Mus musculus. The procedure, abridged:
as §2

The subject of experiment [11] is P388. The experiment in a line: In vivo antitumor activity against P388 leukemia cells at a dose of 0.75 mg/kg as a single injection and 1.5 mg/kg as a total. The class given is functional, Mus musculus. The procedure, abridged: as §1
The test system of experiment [12] is P388. Put plainly: In vivo antitumor activity against P388 leukemia cells at a dose of 1.5 mg/kg as a single injection and 3 mg/kg as a total. The class given is functional, Mus musculus. The procedure, abridged: as §1
A short description of experiment [13]: In vivo antitumor activity at a single dose of 2.5 mg/kg & 7.5 mg/kg total against mammary adenocarcinoma 16C.
A short description of experiment [14]: In vivo antitumor activity at a single dose of 1.25 mg/kg & 3.75 mg/kg total against mammary adenocarcinoma 16C.

Usually T/C stands for the result in the treated group divided by that in the control group, in per cent. Take `O=C1c2cccc(O)c2-c2nn(CCNCCO)c3ccc(NCCNCCO)c1c23`: the T/C in the experiment on P388 [1] came out at 172%; with P388 [2] it was 221%.

`O=C1c2c(O)cccc2-c2nn(CCNCCO)c3ccc(NCCNCCO)c1c23` [LOSOXANTRONE]: the IC50 in the experiment with L1210 came out at 5.13 nM. The T-C in [3] was 11.4 days; in [4], 7 days. The Gross log kill in [5] came out at 3.1; in experiment [6] it was 1.9. Moreover, the T/C came to 219% in the experiment on P388 [7] and 248% in the experiment with P388 [8].

For `O=C1c2c(O)ccc(O)c2C(=O)c2c(NCCNCCO)ccc(NCCNCCO)c21` [MITOXANTRONE], the T-C in [9] is 3 days; in [10] it was 4.1 days. Moreover, the values for the T/C in the experiment with P388 [11] and with P388 [12] were 231% and 278%, respectively. For the same molecule, the values for the Gross kill in [13] and in experiment [14] were 1.1 and 0.8, respectively.
